From ChEMBL document CHEMBL1629423, “Second generation analogs of rigid 6,7-spiro scaffolds targeting the bacterial ribosome” (Bioorg Med Chem Lett, 2010)

Legend:
Nucleic Acid = assay: Binding affinity to RNA by RNA fluorescence assay; type: nucleic-acid assay
Procedure, shortened: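 Decoding-site model RNA oligonucleotide carrying 2-aminopurine at the flexible adenine A1492. Binding is read as the rise in 2AP fluorescence emission. EC50 is the mean of three replicate experiments per compound (±10%), in μM.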

Bacterial 70S ribosome = assay: Binding affinity to Escherichia coli ribosome assessed as inhibition of transcription-translational activity by luciferase assay; type: subcellular
Procedure, shortened: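 Coupled in vitro transcription–translation run in E. coli extract. IC50 values are given in μM and averaged over three replicate experiments per compound (±15%).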

Ribosome = assay: Binding affinity to ribosome in reticulocyte lysate assessed as inhibition of transcription-translational activity by luciferase assay; type: subcellular
Procedure, shortened: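 Eukaryotic counter-screen by coupled transcription/translation (TNT quick) in reticulocyte lysate. IC50 is the mean of three replicate experiments per compound (±15%), in μM.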

SMILES	EC50 (Nucleic Acid)	IC50 (Bacterial 70S ribosome)	IC50 (Ribosome)
C=CCC(C)(C)CN[C@@H]1C[C@H](N)[C@@]2(CCC=CCO2)[C@H](O)[C@H]1O	63 µM	429 µM	> 1000 µM
N[C@@H]1C[C@H](N)[C@@]2(CCC=CCO2)[C@H](O)[C@H]1O	8.4 µM	> 1000 µM	> 1000 µM
NCC[C@H](O)C(=O)N[C@@H]1C[C@H](N)[C@@]2(CC[C@H](O)[C@H](O)CO2)[C@H](O)[C@H]1O	6.9 µM	186 µM	> 1000 µM
NC[C@H]1O[C@H](O[C@H]2[C@H](O)[C@@H](O)[C@H](N)C[C@@H]2N)[C@H](N)[C@@H](O)[C@@H]1O [NEAMINE]	9.5 µM	5 µM	120 µM
NC[C@@H]1O[C@H](O[C@H]2[C@@H](O)[C@H](O[C@@H]3[C@@H](O)[C@H](N)C[C@H](N)[C@H]3O[C@H]3O[C@H](CN)[C@@H](O)[C@H](O)[C@H]3N)O[C@@H]2CO)[C@H](N)[C@@H](O)[C@@H]1O [FRAMYCETIN]	0.007 µM	0.032 µM	252 µM
N[C@@H]1C[C@H](N)[C@@]2(C[C@H](O)[C@H](O)CO2)[C@H](O)[C@H]1O	6.5 µM	11.3 µM	> 1000 µM
N[C@@H]1C[C@H](N)[C@@]2(CC[C@@H](O)[C@@H](O)CO2)[C@H](O)[C@H]1O	141 µM	168 µM	160 µM
N[C@@H]1C[C@H](N)[C@@]2(CC[C@H](O)[C@H](O)CO2)[C@H](O)[C@H]1O	74 µM	118 µM	130 µM
NCCCC[C@H](N)C(=O)N[C@@H]1C[C@H](N)[C@@]2(CC[C@H](O)[C@H](O)CO2)[C@H](O)[C@H]1O	12 µM	98 µM	> 1000 µM
